# Screening results: PubChem, several laboratories
# T cruzi inh – inhibitors of intracellular T. cruzi growth, primary screen, luminescence, NIH3T3 host cells; 300,000 compounds, 1.4% hits; inhibition, % (concentration not given with the values); T. cruzi beta-gal in NIH3T3, 90 h;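 active means mean inhibition across valid replicates above about 55%, limit read from the data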;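 further: signal also drops with host cell toxicity which is not excluded here; higher percent means less beta-gal luminescence so fewer parasites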
#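 assay system = mouse NIH/3T3 fibroblasts infected with β-gal-expressing T. cruzi Tulahuen C4 | input = 5,000 NIH/3T3 host cells per well | buffer or medium = DMEM plus 2% FBS | timing = 3 h host attachment, then at least 90 h co-culture | measured by = GalScreen luminescence, 60 min | evaluation = luminescence reflecting intracellular parasite burden, expressed as percent inhibition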
# Beta apoptosis – inhibitors of cytokine-induced beta cell apoptosis, primary screen, luminescence | INS-1E cytokine-induced death, ATP luminescence, 48 h; percent of positive-control rescue, neutral wells zero | protection from apoptosis, % (test concentration not listed) | 300,000 compounds, 0.8% hits;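 active means Every replicate reaches about 75%, or at least half do and their mean reaches it too, limit read from the data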;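 further: higher means more ATP so stronger rescue from cytokine killing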
# SUMO Mot1 rescue – yeast Mot1-301 growth rescue at high temperature, primary screen, SUMOylation pathway inhibitor project, S. cerevisiae, ATP luminescence, 38.5C. S. cerevisiae Mot1-301 growth rescue; percent above DMSO median, 100 means doubled. growth rescue, % at 18.8 µM. 320,000 compounds, 1% hits;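 active means every valid replicate shows activation above 250% relative to neutral control wells; inactive means the rest, any valid replicate at or below 250%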
# Efflux pump inh – inhibitors of Candida efflux pumps in yeast, primary screen, S. cerevisiae, Nile Red, multiplex | S. cerevisiae Candida pump triplex | 330,000 compounds, 0.44% hits | inhibition, % at 10 µM;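 active means plate passing quality check with inhibition over a set limit, or well fluorescence over plate mean plus 4 SD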;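 further: Nile Red retained in pooled yeast measured as flow cytometry median fluorescence; higher means more Nile Red kept so more efflux inhibition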
# CSC inhib – cancer stem cell viability inhibitors, primary screen, luminescence | cancer stem cell-like cells viability | inhibition, % at 7.5 µM | 300,000 compounds, 1.1% hits | AID 2717, 2010; in the data active means inhibition above about 75%; tested in HMLE shEcad cells
# WT yeast gro inh – growth inhibition of WT strain, primary screen, mitochondrial fusion inhibitor project, WT and mutant strains, chemical genetic | inhibition, % at 10 µM | 190,000 compounds, 2.1% hits | AID 1362, 2008 | mitochondrial fusion phenotypic screen; in the data active means inhibition above about 58%; tested in S. cerevisiae
# Hits are given with their value; – = inactive; ? = inconclusive; · = not tested or not shown; + = active, no number. The list is not random: actives were taken first. Their share in the collection is about 4.8%.
SMILES,T cruzi inh,Beta apoptosis,SUMO Mot1 rescue,Efflux pump inh,CSC inhib,WT yeast gro inh
COc1cnc(-c2ccccn2)nc1Sc1ccc(C)cc1,–,91.5,–,–,–,–
Cc1[nH]n(-c2ccccc2)c(=O)c1/C=N/NC(=O)COc1ccccc1[N+](=O)[O-],–,76,–,–,–,–
CCOc1ccc2[nH]c3c(N4CCc5ccccc5C4)ncnc3c2c1,–,–,–,–,86.8,·
O=C(COc1ccccc1)N/N=C/c1cc2c(cc1[N+](=O)[O-])OCO2,–,–,–,–,–,–
COc1cccc(C(=O)O/N=C(\N)CS(=O)(=O)c2ccccc2)c1,–,–,–,–,–,·
Cc1cc(NC(=O)Cc2cc(F)cc(F)c2)no1,–,–,–,–,–,·
Cc1c(Cl)cccc1NS(=O)(=O)c1ccc(-c2ccc(=O)[nH]n2)o1,–,–,–,–,–,·
Cc1nnc(SCC(=O)N2c3ccccc3C(C)(c3ccccc3)CC2(C)C)s1 (configuration not stated),–,–,–,–,·,–
CCOC(=O)CN1C(=O)Nc2ccc(Br)cc2C1c1ccccc1 (configuration not stated),–,–,–,–,–,–
S=c1[nH]nc(COc2ccccc2)n1/N=C/C(Cl)=C/c1ccccc1,–,–,–,–,142,73
CC1CC(C)CN(C(=O)COC(=O)COc2ccccc2C#N)C1 (configuration not stated),·,–,–,–,·,·
Oc1ccc(N=Nc2ccc3ccccc3c2)cc1,–,–,–,–,110.5,·
CCOc1cc(NC(=S)NCCCN2CCOCC2)c(OCC)cc1NC(=O)c1ccc(C)cc1,–,–,–,–,–,–
COc1ccc(C(=O)CC(Nc2ccc([N+](=O)[O-])cc2)c2ccc(Cl)cc2)cc1 (configuration not stated),64.2,–,–,–,–,–
O=C(NC(=S)NNC(=O)c1cnccn1)c1ccc(F)cc1,–,79,–,–,–,–
O=C(Nc1ccccc1C(=O)O)c1ccc(NC(=O)C2CCCCC2)cc1,–,–,–,–,–,·
Cc1ccc(-c2nc(CS(=O)(=O)CC(=O)NCCN3CCCC3)c(C)o2)cc1,–,–,–,–,–,·
O=C(COC(=O)C1(c2ccc(F)cc2)CCCC1)N1CCc2ccccc21,–,–,–,–,–,–
CCc1ccc(OCC(=O)O/N=C(\N)c2ccncc2)c(Br)c1,–,–,–,–,–,·
Fc1ccc2[nH]c3c(N4CCc5ccccc5C4)ncnc3c2c1,–,127.3,–,–,?,·
Cc1cccc(CSCCNC(=S)Nc2ccccc2)c1,–,–,–,–,–,71.2
CC(=O)N(Cc1ccc(F)cc1)C1=C(NCc2ccccc2)C(=O)c2ccccc2C1=O,67.1,·,·,·,·,–
C[C@@]12C(=O)Nc3cc(Cl)ccc3C(=O)N1[C@H]1c3cc(Br)ccc3OC[C@@H]1[C@@H]2c1ccccc1,·,–,–,–,–,·
Cc1ccc(SCC(=O)Nc2nnc(-c3ccco3)o2)cc1,–,–,–,–,–,·
NC(=O)c1ccc(C(=O)N/N=C(/Cc2ccccc2)c2ccccc2)cc1,–,–,–,–,–,·
SMILES,T cruzi inh,Beta apoptosis,SUMO Mot1 rescue,Efflux pump inh,CSC inhib,WT yeast gro inh
O=[N+]([O-])c1ccc(N/N=C/c2c[nH]c3ccccc23)cc1,–,–,–,–,96,87
COc1cc(NC(=O)c2cccnc2)ccc1-c1cc2ccccc2oc1=O,–,–,–,–,–,–
O=c1[nH]c(Nc2ccccc2Cl)cc2ccccc12,–,–,–,–,–,·
CCc1ccc(CN(C)C(=O)CCc2nc3ccccc3n(-c3ccc(OC)cc3)c2=O)cc1,–,–,–,–,–,58
CC(=O)NC(c1cccc([N+](=O)[O-])c1)c1ccc2cccnc2c1O (configuration not stated),–,97.2,–,–,102.4,·
COc1cc(/C=N/NC(=O)CCc2ccccc2)ccc1O,–,–,–,–,–,70
CCOc1cccc(CNc2ccc(O)cc2)c1OCc1ccc(Cl)cc1Cl,–,–,–,–,–,66
Oc1c(Cl)cc(Cl)cc1Sc1cc(Cl)cc(Cl)c1O,–,–,282,–,120,–
CN(C(=O)COC(=O)c1ccccc1NC(=O)c1ccco1)C1CCS(=O)(=O)C1 (configuration not stated),–,–,–,–,–,–
CC(=O)NC(Cc1cc(C)ccc1C)C(=O)N1CCN(C(=O)c2ccc([N+](=O)[O-])cc2)CC1 (configuration not stated),–,–,–,–,–,·
Cc1cccc2nc(-c3ccccc3)nc(N3CCC(O)(c4ccc(Cl)cc4)CC3)c12,60,–,–,–,–,68
Cc1cn2c(nc1=O)OC1CC2OC1CO (configuration not stated),–,–,–,–,–,·
Cc1ccc(C)c(C(=O)COC(=O)CN2C(=O)C3C4C=CC(C4)C3C2=O)c1 (configuration not stated),–,–,–,–,–,·
CC(=O)NC(c1ccc(C(C)C)cc1)c1ccc2cccnc2c1O (configuration not stated),56.2,89.7,–,–,109.1,·
Cc1cccc(N(Cc2cc(=O)[nH]c3ccccc23)C(=O)CCl)c1,–,–,–,–,105,·
N#C/C(=N\Nc1cccc([N+](=O)[O-])c1)C(=O)c1ccc(Br)cc1,–,104,–,–,102,67
Cc1ccnc(NC(=O)c2cc([N+](=O)[O-])cc([N+](=O)[O-])c2)c1,60.3,–,·,–,–,–
CC(C)c1ccccc1NC(=S)NN(Cc1ccccc1)c1ccccc1,–,–,–,–,–,62
COc1cc(C(=O)Oc2ccccc2/C=N/NC(=O)c2ccc(C)c(Cl)c2)cc(OC)c1OC,55,93,–,–,–,–
COc1ccc(Cl)cc1NC(=O)CN1CCC(n2nnc3ccccc32)CC1,–,–,–,–,–,–
Cc1c(NC(=O)c2ccc([N+](=O)[O-])o2)cccc1-c1nc2ncccc2o1,–,–,–,–,?,·
COc1ccccc1-n1c(SCC(=O)c2ccc(O)cc2O)nc2cc([N+](=O)[O-])ccc21,–,–,–,–,·,77
O=C(O)Cc1cn(Cc2cccc(Cl)c2)c2ccccc12,–,–,–,–,–,–
O=C(CS(=O)c1ccc(F)cc1)Nc1ccccc1Cl (configuration not stated),–,–,+,–,–,–
CN(c1ccc(O)cc1)c1nc(-c2cccs2)cs1,–,–,–,–,–,67
O=C1Nc2ccc([N+](=O)[O-])cc2C1(O)N1CCCCCC1 (configuration not stated),–,–,–,–,–,–
COCCCOc1cc(NCc2ccccc2)c2ncn(C(C)C)c2c1,·,–,–,–,–,·
